Measurements reported in ChEMBL document CHEMBL1649373, “Candimine-induced cell death of the amitochondriate parasite Trichomonas vaginalis” (2010).
The source made the active and inactive calls. The rule behind the calls is not given here.

Columns and labels:
[1] = tested on: Trichomonas vaginalis; assay: Induction of striking morphological alteration in Trichomonas vaginalis TV-VP60 assessed as change in intracellular localization of hydrogenosomes at 250 uM after 6 to 24 hrs by transmission electron microscopic analysis; format: functional, organism-based
[2] = tested on: Trichomonas vaginalis; assay: Induction of striking morphological alteration in Trichomonas vaginalis TV-VP60 assessed as change in shape of hydrogenosomes at 250 uM after 6 to 24 hrs by transmission electron microscopic analysis; format: functional, organism-based
[3] = tested on: Trichomonas vaginalis; assay: Induction of striking morphological alteration in Trichomonas vaginalis TV-VP60 assessed as loss of original shape of parasites with some fissures on the surface at 250 uM by scanning electron microscopic analysis; format: functional, organism-based; settings: TDE = time-dependent effect
In short: (§1)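 Surface morphology of TV-VP60 trophozoites exposed to 250 µM for 6 h and 24 h was examined by scanning electron microscopy.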

[4] = tested on: Trichomonas vaginalis; assay: Growth inhibition of Trichomonas vaginalis TV-VP60 at 250 uM treated followed by washout measured after 48 hrs growth period; format: functional, organism-based
In short: (§2)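 TV-VP60 trophozoites treated with 250 µM for 12 or 24 h, centrifuged, and the pellet reinoculated into fresh medium without alkaloid. Growth was then followed as a kinetic curve. Untreated trophozoites went through the same procedure for comparison.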

[5] = tested on: Trichomonas vaginalis; assay: Cell cycle arrest in Trichomonas vaginalis TV-VP60 assessed as accumulation at G1 phase at 250 uM after 6 hrs using Annexin V FITC and propidium iodide staining by flow cytometry relative to control; format: functional
In short: (§3)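 TV-VP60 trophozoites (fresh clinical isolate) exposed to 250 µM for 6 h or 24 h; cell-cycle distribution measured by flow cytometry and compared with untreated trophozoites.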

[6] = tested on: Trichomonas vaginalis; assay: Growth inhibition of Trichomonas vaginalis TV-VP60 at 250 uM using initial inoculum of 1.0 x 10^5 trophozoites/mL; format: functional, organism-based
In short: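 Kinetic growth curve of TV-VP60 trophozoites with 250 µM present, starting from initial inocula of 1.0 × 10^5 or 5.0 × 10^4 trophozoites/mL. Untreated parasites served as control.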

[7] = tested on: Trichomonas vaginalis; assay: Induction of striking morphological alteration in Trichomonas vaginalis TV-VP60 assessed as elongated nucleus at 250 uM after 24 hrs by transmission electron microscopic analysis; format: functional, organism-based
[8] = tested on: Trichomonas vaginalis; assay: Cell cycle arrest in Trichomonas vaginalis TV-VP60 assessed as accumulation at S phase at 250 uM after 6 hrs using Annexin V FITC and propidium iodide staining by flow cytometry relative to control; format: functional; in short: as §3
[9] = tested on: Trichomonas vaginalis; assay: Induction of striking morphological alteration in Trichomonas vaginalis TV-VP60 assessed as loss of original shape of parasites with some fissures on the surface at 250 uM after 6 hrs by scanning electron microscopic analysis; format: functional, organism-based; in short: as §1
[10] = tested on: Trichomonas vaginalis; assay: Induction of striking morphological alteration in Trichomonas vaginalis TV-VP60 assessed as formation of multinucleated cells at 250 uM after 24 hrs by transmission electron microscopic analysis; format: functional, organism-based
[11] = tested on: Trichomonas vaginalis; assay: Growth inhibition of Trichomonas vaginalis TV-VP60 at 250 uM using initial inoculum of 5 x 10^5 trophozoites/mL; format: functional, organism-based
[12] = tested on: Trichomonas vaginalis; assay: Induction of striking morphological alteration in Trichomonas vaginalis TV-VP60 assessed as effect on endoplasmic reticulum at 250 uM after 6 hrs by transmission electron microscopic analysis; format: functional, organism-based
[13] = tested on: Trichomonas vaginalis; assay: Induction of apoptosis in Trichomonas vaginalis TV-VP60 assessed as formation of apoptotic bodies at 250 uM after 6 to 24 hrs by flow cytometry; format: functional, organism-based
[14] = tested on: Trichomonas vaginalis; assay: Induction of striking morphological alteration in Trichomonas vaginalis TV-VP60 assessed as degenerated cytoplasm matrix at 250 uM after 24 hrs by transmission electron microscopic analysis; format: functional, organism-based
[15] = tested on: Trichomonas vaginalis; assay: Induction of striking morphological alteration in Trichomonas vaginalis TV-VP60 assessed as change in size of hydrogenosomes at 250 uM after 6 to 24 hrs by transmission electron microscopic analysis; format: functional, organism-based
[16] = tested on: Trichomonas vaginalis; assay: Induction of apoptosis in Trichomonas vaginalis TV-VP60 assessed as DNA fragmentation at 250 uM after 6 to 24 hrs by agarose gel electrophoresis; format: functional, organism-based
In short: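 Genomic DNA from TV-VP60 trophozoites treated with 250 µM for 6 h and 24 h was analysed by electrophoresis alongside untreated parasites.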

[17] = tested on: Trichomonas vaginalis; assay: Induction of striking morphological alteration in Trichomonas vaginalis TV-VP60 assessed as effect on golgi apparatus at 250 uM after 6 hrs by transmission electron microscopic analysis; format: functional, organism-based
[18] = tested on: Trichomonas vaginalis; assay: Induction of striking morphological alteration in Trichomonas vaginalis TV-VP60 assessed as loss of original shape of parasites with some fissures on the surface at 250 uM after 24 hrs by scanning electron microscopic analysis; format: functional, organism-based; in short: as §1
[19] = tested on: Trichomonas vaginalis; assay: Cell cycle arrest in Trichomonas vaginalis TV-VP60 assessed as accumulation at G2 phase at 250 uM after 6 hrs using Annexin V FITC and propidium iodide staining by flow cytometry relative to control; format: functional; in short: as §3
[20] = tested on: Trichomonas vaginalis; assay: Induction of striking morphological alteration in Trichomonas vaginalis TV-VP60 assessed as hydrogenosomes on autophagic vacuoles at 250 uM after 24 hrs by transmission electron microscopic analysis; format: functional, organism-based
[21] = tested on: Trichomonas vaginalis; assay: Cell cycle arrest in Trichomonas vaginalis TV-VP60 assessed as accumulation at G2 phase at 250 uM after 24 hrs using Annexin V FITC and propidium iodide staining by flow cytometry relative to control; format: functional; in short: as §3
[22] = tested on: Trichomonas vaginalis; assay: Induction of striking morphological alteration in Trichomonas vaginalis TV-VP60 assessed as large peripheral vacuoles between plasma membrane and cytoplasm at 250 uM after 24 hrs by transmission electron microscopic analysis; format: functional, organism-based
[23] = tested on: Trichomonas vaginalis; assay: Cell cycle arrest in Trichomonas vaginalis TV-VP60 assessed as accumulation at G1 phase at 250 uM after 24 hrs using Annexin V FITC and propidium iodide staining by flow cytometry relative to control; format: functional; in short: as §3
[24] = tested on: Trichomonas vaginalis; assay: Cell cycle arrest in Trichomonas vaginalis TV-VP60 assessed as accumulation at S phase at 250 uM after 24 hrs using Annexin V FITC and propidium iodide staining by flow cytometry relative to control; format: functional; in short: as §3
[25] = tested on: Trichomonas vaginalis; assay: Induction of vacuolization formation in Trichomonas vaginalis TV-VP60 at 250 uM after 6 to 24 hrs by flow cytometry; format: functional, organism-based
In short: (§4)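 TV-VP60 trophozoites exposed to 250 µM for 6 h and 24 h. Cell size and granularity were read by flow cytometry, with granularity taken as the vacuolization rate.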

[26] = tested on: Trichomonas vaginalis; assay: Induction of phosphatidylserine exposure in Trichomonas vaginalis TV-VP60 at 250 uM after 6 to 24 hrs by Annexin V-FITC staining; format: functional, organism-based
[27] = tested on: Trichomonas vaginalis; assay: Induction of striking morphological alteration in Trichomonas vaginalis TV-VP60 assessed as pseudocysts at flagella internalization stage at 5 uM after 24 hrs by scanning electron microscopic analysis; format: functional, organism-based
[28] = tested on: Trichomonas vaginalis; assay: Cytotoxicity against Trichomonas vaginalis TV-VP60 at 2.5 uM to 1 mM after 24 hrs by trypan blue exclusion assay; format: functional, organism-based
In short: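 Dose-response run on 5.0 × 10^5 TV-VP60 trophozoites/mL (fresh clinical isolate), concentrations 2.5 to 1000 µM, 24 h exposure, viable trophozoites counted. Vehicle control included; metronidazole 50 µM used as positive control.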

[29] = tested on: Trichomonas vaginalis; assay: Induction of striking morphological alteration in Trichomonas vaginalis TV-VP60 assessed as abnormal shape of nucleus at 250 uM after 24 hrs by transmission electron microscopic analysis; format: functional, organism-based
[30] = tested on: Trichomonas vaginalis; assay: Effect on alteration in size of trophozoites in Trichomonas vaginalis TV-VP60 at 250 uM after 6 to 24 hrs by flow cytometry; format: functional, organism-based; in short: as §4
[31] = tested on: Trichomonas vaginalis; assay: Growth inhibition of Trichomonas vaginalis TV-VP60 at 250 uM treated followed by washout measured after 12 hrs growth period; format: functional, organism-based; in short: as §2
[32] = tested on: Trichomonas vaginalis; assay: Induction of striking morphological alteration in Trichomonas vaginalis TV-VP60 assessed as striate vacuolization close to nucleus at 250 uM after 24 hrs by transmission electron microscopic analysis; format: functional, organism-based
[33] = tested on: Trichomonas vaginalis; assay: Cytotoxicity against Trichomonas vaginalis TV-VP60 at 50 uM after 24 hrs by trypan blue exclusion assay; format: functional

Structure (SMILES): COc1c2c(cc3c1C(=O)O[C@H]1[C@@H]3[C@H]3C(=C[C@@H]1O)CCN3C)OCO2 [CANDIMINE]
- Activity [1]: Active
- Activity [2]: Active
- Activity [3]: tde
- growth inhibition (GI) [4]: inactive
- Activity [5]: 34.39%
- growth inhibition (GI) [6]: Active
- Activity [7]: Active
- Activity [8]: 19.89%
- Activity [9]: Active
- Activity [10]: inactive
- growth inhibition (GI) [11]: Active
- Activity [12]: inactive
- Activity [13]: inactive
- Activity [14]: inactive
- Activity [15]: Active
- Activity [16]: inactive
- Activity [17]: inactive
- Activity [18]: Active
- Activity [19]: 44.2%
- Activity [20]: Active
- Activity [21]: 58.97%
- Activity [22]: Active
- Activity [23]: 22.66%
- Activity [24]: 19.49%
- Activity [25]: Active
- Activity [26]: inactive
- Activity [27]: Active
- Activity [28]: Active
- Activity [29]: Active
- Activity [30]: inactive
- growth inhibition (GI) [31]: inactive
- Activity [32]: Active

Structure (SMILES): Cc1ncc([N+](=O)[O-])n1CCO [METRONIDAZOLE]
- Activity [33]: 100%
